Experimental data from ChEMBL document CHEMBL4371072, “Structure-Activity Relationship Studies and Plasmodium Life Cycle Profiling Identifies Pan-Active N-Aryl-3-trifluoromethyl Pyrido[1,2- a]benzimidazoles Which Are Efficacious in an in Vivo Mouse Model of Malaria” (J Med Chem, 2019).

test system: Plasmodium falciparum; test: (§1) Antiplasmodial activity against chloroquine-resistant asexual blood stage of Plasmodium falciparum K1 infected in human RBC assessed as reduction in [3H]hypoxanthine incorporation preincubated for 48 hrs followed by [3H]hypoxanthine addition measured after 24 hrs by liquid scintillation counting method; format: functional, organism-based
Outline: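 Asexual blood-stage P. falciparum K1 (multidrug resistant) screened by modified [3H]-hypoxanthine incorporation assay; IC50 as mean of n ≥ 2 assays, replicates differing above 3-fold excluded; chloroquine and artesunate controls.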

| SMILES | IC50 |
| --- | --- |
| NC(=O)c1c(C(F)(F)F)cc(NCc2ccccn2)n2c1nc1ccccc12 | > 10 µM |
| FC(F)(F)Oc1ccc(Nc2cc(C(F)(F)F)cc3nc4ccccc4n23)cc1 | 3.36 µM |
| C[C@H]1[C@H](OC(=O)CCC(=O)O)O[C@@H]2O[C@@]3(C)CC[C@H]4[C@H](C)CC[C@@H]1[C@@]24OO3 [ARTESUNATE] | 0.003 µM |
| NC(=O)c1c(C(F)(F)F)cc(NCc2ccc(OC(F)(F)F)cc2)n2c1nc1ccccc12 | 7.59 µM |

test system: Plasmodium falciparum; test: as §1, with “chloroquine-sensitive” for “chloroquine-resistant”, “NF54” for “K1”; format: functional, organism-based
Outline: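 Asexual blood-stage P. falciparum NF54 assay, run as a modified [3H]-hypoxanthine incorporation assay. Values are the mean of n ≥ 2 assays; determinations differing more than 3-fold were excluded. Chloroquine and artesunate served as controls.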

| SMILES | IC50 |
| --- | --- |
| COC(=O)c1c(C(F)(F)F)cc(Nc2ccc(OC(F)(F)F)cc2)n2c1nc1ccccc12 | 5.52 µM |
| N#Cc1c(C(F)(F)F)cc(NCc2ccc(O)cc2)n2c1nc1ccccc12 | 8.74 µM |
| NC(=O)c1c(C(F)(F)F)cc(NCc2ccccn2)n2c1nc1ccccc12 | > 10 µM |
| N#Cc1c(C(F)(F)F)cc(Nc2ccccc2)n2c1nc1ccccc12 | > 2.83 µM |
| CN(C)C(=O)c1ccc(CNc2cc(C(F)(F)F)c(C#N)c3nc4ccccc4n23)cc1 | > 2.28 µM |
| CN(C)c1ccc(CNc2cc(C(F)(F)F)c(C#N)c3nc4ccccc4n23)cc1 | 2.98 µM |
| N#Cc1c(C(F)(F)F)cc(NCc2ccncc2)n2c1nc1ccccc12 | > 2.72 µM |
| N#Cc1ccc(S(=O)(=O)Nc2cc(C(F)(F)F)c(C#N)c3nc4cc(Cl)c(Cl)cc4n23)cc1 | 5.64 µM |
| N#Cc1c(C(F)(F)F)cc(NCc2cnccn2)n2c1nc1ccccc12 | 2.6 µM |
| FC(F)(F)Oc1ccc(Nc2cc(C(F)(F)F)cc3nc4ccccc4n23)cc1 | 4.24 µM |
| C[C@H]1[C@H](OC(=O)CCC(=O)O)O[C@@H]2O[C@@]3(C)CC[C@H]4[C@H](C)CC[C@@H]1[C@@]24OO3 [ARTESUNATE] | 0.004 µM |
| COC(=O)c1ccc(Nc2cc(C(F)(F)F)c(C#N)c3nc4ccccc4n23)cc1 | 1.59 µM |
| N#Cc1c(C(F)(F)F)cc(NCc2ncccn2)n2c1nc1ccccc12 | 4.8 µM |
| N#Cc1c(C(F)(F)F)cc(N2CCNCC2)n2c1nc1cc(Cl)c(Cl)cc12 | 8.11 µM |
| N#Cc1c(C(F)(F)F)cc(NCc2ccccc2)n2c1nc1ccccc12 | 6.11 µM |
| N#Cc1ccc(Nc2cc(C(F)(F)F)c(C#N)c3nc4ccccc4n23)cc1 | 2.36 µM |
| CS(=O)(=O)c1ccc(Nc2cc(C(F)(F)F)c(C#N)c3nc4ccccc4n23)cc1 | > 2.32 µM |
| NC(=O)c1c(C(F)(F)F)cc(NCc2ccc(F)cc2)n2c1nc1ccccc12 | > 6 µM |
| NC(=O)c1c(C(F)(F)F)cc(NCc2ccc(OC(F)(F)F)cc2)n2c1nc1ccccc12 | 5.16 µM |
| CNC(=O)c1ccc(CNc2cc(C(F)(F)F)c(C#N)c3nc4ccccc4n23)cc1 | > 2.36 µM |

| SMILES | IC50 |
| --- | --- |
| COc1ccc(Nc2cc(C(F)(F)F)c(C#N)c3nc4ccccc4n23)cc1 | 2.26 µM |
| CN(C)c1ccc(Nc2cc(C(F)(F)F)c(C#N)c3nc4ccccc4n23)cc1 | 5.62 µM |
| CNC(=O)c1ccc(Nc2cc(C(F)(F)F)c(C#N)c3nc4ccccc4n23)cc1 | > 10 µM |
| N#Cc1c(C(F)(F)F)cc(N2CCNCC2)n2c1nc1ccccc12 | 10 µM |
| CCCOc1ccc(Nc2cc(C(F)(F)F)c(C#N)c3nc4ccccc4n23)cc1 | 1.16 µM |
| N#Cc1c(C(F)(F)F)cc(Nc2ncccn2)n2c1nc1ccccc12 | > 2.69 µM |
| N#Cc1c(C(F)(F)F)cc(NCc2cccnc2)n2c1nc1ccccc12 | > 2.72 µM |
| CN(C)C(=O)c1ccc(Nc2cc(C(F)(F)F)c(C#N)c3nc4ccccc4n23)cc1 | > 2.36 µM |
| CC(C)c1ccc(Nc2cc(C(F)(F)F)c(C#N)c3nc4ccccc4n23)cc1 | 1.01 µM |
| N#Cc1c(C(F)(F)F)cc(Nc2ccnc(F)c2)n2c1nc1ccccc12 | > 2.52 µM |
| Cc1ccc(Nc2cc(C(F)(F)F)c(C#N)c3nc4ccccc4n23)cc1 | 2.14 µM |
| N#Cc1c(C(F)(F)F)cc(Nc2cnccn2)n2c1nc1ccccc12 | 4.42 µM |
| COc1ccc(CNc2cc(C(F)(F)F)c(C#N)c3nc4ccccc4n23)cc1 | 3.18 µM |
| CN(Cc1ccccn1)c1cc(C(F)(F)F)c(C#N)c2nc3ccccc3n12 | > 2.72 µM |
| N#Cc1c(C(F)(F)F)cc(NCc2ccc(S(N)(=O)=O)cc2)n2c1nc1ccccc12 | 10.2 µM |
| CS(=O)(=O)c1ccc(CNc2cc(C(F)(F)F)c(C#N)c3nc4ccccc4n23)cc1 | 12.6 µM |
| CC(C)c1ccc(CNc2cc(C(F)(F)F)c(C#N)c3nc4ccccc4n23)cc1 | 2.4 µM |
| Cc1csc(Nc2cc(C(F)(F)F)c(C#N)c3nc4ccccc4n23)n1 | > 2.82 µM |
| COc1ncnc(Nc2cc(C(F)(F)F)c(C#N)c3nc4ccccc4n23)c1OC | > 2.82 µM |

test system: not listed separately; test: Resistance index, ratio of IC50 for chloroquine-resistant asexual blood stage of Plasmodium falciparum K1 infected in human RBC to IC50 for chloroquine-sensitive asexual blood stage of Plasmodium falciparum NF54 infected in human RBC; format: functional

| SMILES | Ratio IC50 |
| --- | --- |
| FC(F)(F)Oc1ccc(Nc2cc(C(F)(F)F)cc3nc4ccccc4n23)cc1 | 0.79 |
| NC(=O)c1c(C(F)(F)F)cc(NCc2ccc(OC(F)(F)F)cc2)n2c1nc1ccccc12 | 1.47 |
